Results taken from ChEMBL document CHEMBL4513216, “Probing the Open Global Health Chemical Diversity Library for Multistage-Active Starting Points for Next-Generation Antimalarials” (ACS Infect Dis, 2020).

Assay: Toxicity liver stage against HepG2, at 10uM
Assay type: cell-based
Set-up: test concentration 10 uM, cell line HepG2-A16-CD81EGFP
Settings: human, HepG2-A16-CD81EGFP cells; read-out: INHIBITION
In short: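 Uninfected HepG2-A16-CD81EGFP cells, 3 × 10^3 per well, 1536-well, plated on prespotted compound at 10 μM final, parasite-free screening media added to match infected plates; puromycin 10 μM positive, DMSO 0.5% negative; run in parallel with 48 h PbLuc assay at 37 °C, 5% CO2; viability by CellTiter-Glo luminescence, normalized to controls.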

Compound	cytotoxicity at 10 µM
COCC(=O)NC[C@H]1OC[C@@H](NC2CCC(F)(F)CC2)[C@@H]1O	-3.32%
Cn1cc(CNC[C@H]2Cn3ccnc3CO2)c2ccccc21	-1.91%
Cc1nc(N2CCCC2)nc(C)c1NS(C)(=O)=O	1.61%
O=C(Cn1nc(Br)nc1Br)N1CCCCC1	-4.38%
CN(C)C(CNS(=O)(=O)c1ccc(F)cc1F)c1cccn1C (centres undefined)	-13.9%
COCC1c2c(cnn2C)CCN1Cc1ccoc1 (centres undefined)	-10.8%
O=C(Cn1nc(C(F)(F)F)c(Br)c1C1CC1)N1CCOCC1	-0.614%
O=C(O)CCC(=O)Nc1nn(Cc2ccccc2Cl)cc1Cl	7%
Cc1nn(C)c2cn(C(C)C(=O)NCc3ccc(F)cc3)nc12 (centres undefined)	9.46%
COc1ccc(-c2cc(C3(O)CCN(C)CC3)on2)cc1	3.89%
COCCNC(=O)c1nnn(Cc2ccccc2)c1OC	11.6%
Cc1nn(C)cc1NC(=O)CN1CCN(C2CCCC2)C(=O)C1	6.89%
CN1CCOC(C)(C(=O)Nc2nccs2)C1 (centres undefined)	4.92%
CCCn1nccc1-c1cnc(CC2CCN(C(C)=O)C2)cn1 (centres undefined)	-6.88%
COc1ccc2c(c1)NC(C1CCNCC1)NS2(=O)=O (centres undefined)	-2.86%
Cc1nnsc1C(=O)N1CCCCC1c1cc2nc(C)c(C)c(O)n2n1 (centres undefined)	-5.93%
CN(C)C(=O)CN1CCCCC1c1nc(N)ncc1-c1ccccc1 (centres undefined)	4.19%
CCn1cc(CN2CC3CCCN3C[C@H]2C)c(C)n1 (some centres undefined)	0.951%
O=C(CC(SC1CCCCC1)C(=O)O)c1ccc(Br)cc1 (centres undefined)	3.43%
O=S(=O)(c1cc(F)ccc1F)N1CCCC1c1ccncc1 (centres undefined)	14.3%
Cc1cc(C(=O)N(C)C2CCS(=O)(=O)C2)c2ccc(F)cc2n1 (centres undefined)	-9.59%

Compound	cytotoxicity at 10 µM
COc1ccc(CN(C)Cn2cc(C)n(-c3cc(C)on3)c2=O)cc1	3.36%
O=S(=O)(c1cncc(F)c1)N1CCC2(CCCCC2)C1	-4.61%
CC(C)(C)c1n[nH]c(C2CN(CC3CCC3)CCO2)n1 (centres undefined)	9.15%
Cc1ccc(C)c(Oc2ccc(CNC(=O)C3CCC(=O)N3)cn2)c1 (centres undefined)	5.98%
O=C(NCC1CCCN1CCc1ccccc1)NCC1(O)CCC1 (centres undefined)	-3.06%
O=C(Cc1ccc(F)cc1)NCCNS(=O)(=O)c1ccc(F)c(F)c1	-6.7%
CC(C)CCC(=O)NCC(=O)N1CCCCCC1c1ccco1 (centres undefined)	7.47%
CS(=O)(=O)N1CCc2c(cccc2NC(=O)Nc2ccccn2)C1	-6%
CCN(Cc1ccoc1)C(=O)NC1CCN(CC2CC2)C1 (centres undefined)	-0.525%
CCN(Cc1ccc(Cl)c(Cl)c1)C(=O)CCn1cncn1	9.87%
Cc1ccc(CNCc2cccc(NC(=O)CCN3CCOCC3)c2)s1	-1.91%
O=S(=O)(c1ccccc1)N1CCC[C@]2(C[C@H](OCC3CC3)CO2)C1	-75.9%
CC(C)c1nc(CN(C)C(=O)CCc2ccc3c(c2)OCO3)cs1	-15.8%
Cc1cc(C)n(CCCC(=O)N2CC[C@H]3NCCC[C@]3(CO)C2)n1	-0.862%
COCCC(=O)N1C[C@H](C(C)C)[C@@H](N(C)C)C1	5.75%
COc1ccccc1OC1CCN(C(=O)c2cccc(O)c2C)CC1	12.5%
CCS(=O)(=O)N1CCC(c2nccn2Cc2ccccn2)CC1	6.27%
CCc1c(C)sc2ncnc(N3CC[C@@H](N4CCOCC4)[C@H](O)C3)c12	-4.24%
COCCN(C)C(C(=O)O)c1ccc(C)c(C)c1 (centres undefined)	-9.47%
Cc1cc(C(F)(F)F)nc(CNc2nc(C)nc3c2cnn3C)n1	-2.24%
Cc1noc(C)c1CN1CCn2nc(CCC(=O)N3CCCC3)cc2C1	-4.52%

Compound	cytotoxicity at 10 µM
CNCCNc1nccc(-c2cn(C)nc2C)n1	2.35%
Cc1nc(C)n(CCCNc2ncnc3onc(C)c23)n1	-7.12%
CCOCc1nc2c(c(N3CCN4CCCC4C3)n1)CCNCC2 (centres undefined)	0.394%
CCc1ccc(CN2CCN(c3ccc(C(N)=O)cn3)CC2)nc1	4.95%
Cc1nc(N)nc(C)c1CC(=O)N1CCCCC1c1cccc(F)c1 (centres undefined)	-2.06%
C=C(C)COc1ccccc1CN1CCC(NC(C)=O)CC1	11.9%
OC1(CN2CCCC2)COCCN(c2ncnc3[nH]ccc23)C1 (centres undefined)	10.7%
CCN(Cc1cc(Cl)ccc1OC)Cc1ncnn1CC	3.9%
O=C(COc1cccnc1)N1CCOC(C(F)(F)F)C1 (centres undefined)	-11.5%
O=C(NCCNc1cc(N2CCCC2)ncn1)c1cnccn1	-46.3%
CN(CCSc1ccccc1)C(=O)C(c1cccnc1)N1CCOCC1 (centres undefined)	4.94%
Cc1cc(-c2ccc(C(=O)O)cc2)nc(C2CCCN(C(C)C)C2)n1 (centres undefined)	5.61%
CC(C)(C)CC(=O)NS(=O)(=O)c1ccc(C#N)cc1C(F)(F)F	-12.3%
Cc1nnc(C(C)N2CCCN(Cc3ccc(F)cc3)CC2)o1 (centres undefined)	-4.92%
Cc1cnn(C2CCCN(C(=O)CCNS(C)(=O)=O)C2)c1 (centres undefined)	-28.6%
Cc1nn(CCO)c(C)c1CNCc1cccnc1N(C)C	-9.89%
COc1ccc(CNCc2c(C(C)C)nn(C)c2N(C)C)cn1	-3.92%
O=C(c1ccccc1)N1CCN(CC(O)c2ccc(F)cc2)CC1 (centres undefined)	-8.24%
CCN1CCN(C(=O)c2cnc3c(cnn3C3CCCC3)c2)CC1	-14.1%
Cn1ccc2c(C(=O)N3CCCC3c3noc(C4CC4)n3)cccc21 (centres undefined)	-7.82%
N#Cc1ccccc1N1CCCN(C(=O)CCc2ccsc2)CC1	-8.25%

Compound	cytotoxicity at 10 µM
Cc1ncc2c(n1)CN(CCCOc1ccc(C#N)cc1)CC2	-3.9%
CCc1nc(CN2CCCN(C(=O)CCCOC)CC2)cs1	-14.4%
Cc1cccc2nc(CN3CCCC3Cn3cccn3)cn12 (centres undefined)	0.893%
CCc1ncc2c(n1)CN(CC(=O)Nc1cccnc1)CC2	-1.1%
O=C(CN1CCCC(Cn2cncn2)C1)NCc1ccccc1F (centres undefined)	-4.65%
Cc1cccc(-c2noc(CN3CCCC3Cn3cncn3)n2)c1 (centres undefined)	0.983%
Cc1cnn(CC2CN(CC(=O)NCc3ccc(C)s3)CCO2)c1 (centres undefined)	0.742%
CN(Cc1nnc2n1CCC2)C(=O)Cc1ccc2c(c1)CCC2	-15.5%
O=C(NCC1CCOC1)c1csc(-c2cccc(Cl)c2)n1 (centres undefined)	-7.41%
Cc1cc(CNc2cc(Cl)ccc2Cl)no1	18.9%
O=C(c1ccc(NC2CC2)nc1)N1CCCC(n2cccn2)C1 (centres undefined)	-12.2%
CN(C)C(=O)N1CCN(Cc2noc(Cc3ccccc3)n2)CC1	-8.8%
CCn1cc(NC(=O)C2CCN(Cc3ccccc3C#N)CC2)cn1	1.13%
O=C(NCCNc1cnccn1)N1CCCC1	3.92%
c1ccc(CN2CCN(Cc3cscn3)CC2)cc1	-2.69%
CN1CC(=O)N(c2ccsc2)CC12CCN(C(=O)c1cccn1C)C2 (centres undefined)	-75.7%
CN1CCOCC2(CCCN(C(=O)Cc3ccncc3)C2)C1 (centres undefined)	-84.6%
CN(C)C(=O)CN1CCC2(COCc3cnc(N4CCOCC4)nc32)C1 (centres undefined)	-70.5%
Cc1nc(CN2C[C@@H]3CN(C(=O)[C@H]4CCCO4)C[C@@H]3C2=O)cs1	-81.5%
C=c1ncsc1=C1NN=C(C2CCCN2C(=O)Cn2cccn2)O1 (centres undefined)	4%
Cc1nnc(SCC(=O)N2C[C@@H]3CC[C@H]2CN(c2ncccn2)C3)[nH]1	2.24%
